As usually defined, the pKi is −log10 of the Ki, conventionally taken in molar units.

pKi: −log10 of the molar value. Calls of active or inactive are those of the source. No cut-off for these calls is given here.

From ChEMBL document CHEMBL4393677, “Comparative analysis of pyrimidine substituted aminoacyl-sulfamoyl nucleosides as potential inhibitors targeting class I aminoacyl-tRNA synthetases” (Eur J Med Chem, 2019) come the findings set out here.

For data set [1], the target named is T1, Tyrosine--tRNA ligase (Escherichia coli (strain K12)) (UniProt P0AGJ9).
T1 sequence (whole entry): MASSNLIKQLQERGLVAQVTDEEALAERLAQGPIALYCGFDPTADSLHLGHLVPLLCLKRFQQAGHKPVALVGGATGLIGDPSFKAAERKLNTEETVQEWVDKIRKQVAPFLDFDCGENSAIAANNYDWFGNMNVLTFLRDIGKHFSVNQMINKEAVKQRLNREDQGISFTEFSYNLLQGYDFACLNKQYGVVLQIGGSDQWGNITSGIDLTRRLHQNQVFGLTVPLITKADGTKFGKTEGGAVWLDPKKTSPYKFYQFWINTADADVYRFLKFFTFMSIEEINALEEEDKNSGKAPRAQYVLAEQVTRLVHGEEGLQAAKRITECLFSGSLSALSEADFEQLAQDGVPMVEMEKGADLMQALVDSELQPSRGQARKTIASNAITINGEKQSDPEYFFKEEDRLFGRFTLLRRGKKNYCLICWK
Kind of data set: Inhibition of tyrRS in Escherichia coli BL21 (DE3) pLysS S30 extract over expressing YhhY incubated for 5 to 60 mins in presence of 14C-labeled tyrosine by liquid scintillation counting method.

Data set [2] concerns the target T1, Tyrosine--tRNA ligase (Escherichia coli (strain K12)). The experiment in a line: Inhibition of tyrRS in Escherichia coli NCIB 8743 S30 extract assessed as aminoacylation at 250 nM incubated for 5 mins in presence of 14C-labeled tyrosine by liquid scintillation counting method relative to control. Also on record: scale not given: the % may be the effect or the level left. An outline of the steps:
(§1)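 S30 extract from cells grown in LB at 37 °C to OD600 1.2, sonicated, twice clarified; diluted 10-fold. Inhibitor (5 µM stock) preincubated 5 min with extract, then aminoacylation at 37 °C with 30 mM Tris pH 8.0, 1 mM DTT, 5 g/L tRNA, 3 mM ATP, 30 mM KCl, 8 mM MgCl₂, ¹⁴C-Ile 15 µM or ¹⁴C-Tyr 9.66 µM; quenched at 1 min, TCA filters counted. Activity relative to no-inhibitor extract; mean of three.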

The target of data set [3] is Isoleucine--tRNA ligase (Escherichia coli K-12) (UniProt P00956). The experiment in a line: Inhibition of ileRS in Escherichia coli BL21 (DE3) pLysS S30 extract over expressing SUMO incubated for 5 to 60 mins in presence of 14C-labeled isoleucine and acetyl-CoA by liquid scintillation counting method.
Chain of Isoleucine--tRNA ligase (Escherichia coli K-12) (P00956 whole entry): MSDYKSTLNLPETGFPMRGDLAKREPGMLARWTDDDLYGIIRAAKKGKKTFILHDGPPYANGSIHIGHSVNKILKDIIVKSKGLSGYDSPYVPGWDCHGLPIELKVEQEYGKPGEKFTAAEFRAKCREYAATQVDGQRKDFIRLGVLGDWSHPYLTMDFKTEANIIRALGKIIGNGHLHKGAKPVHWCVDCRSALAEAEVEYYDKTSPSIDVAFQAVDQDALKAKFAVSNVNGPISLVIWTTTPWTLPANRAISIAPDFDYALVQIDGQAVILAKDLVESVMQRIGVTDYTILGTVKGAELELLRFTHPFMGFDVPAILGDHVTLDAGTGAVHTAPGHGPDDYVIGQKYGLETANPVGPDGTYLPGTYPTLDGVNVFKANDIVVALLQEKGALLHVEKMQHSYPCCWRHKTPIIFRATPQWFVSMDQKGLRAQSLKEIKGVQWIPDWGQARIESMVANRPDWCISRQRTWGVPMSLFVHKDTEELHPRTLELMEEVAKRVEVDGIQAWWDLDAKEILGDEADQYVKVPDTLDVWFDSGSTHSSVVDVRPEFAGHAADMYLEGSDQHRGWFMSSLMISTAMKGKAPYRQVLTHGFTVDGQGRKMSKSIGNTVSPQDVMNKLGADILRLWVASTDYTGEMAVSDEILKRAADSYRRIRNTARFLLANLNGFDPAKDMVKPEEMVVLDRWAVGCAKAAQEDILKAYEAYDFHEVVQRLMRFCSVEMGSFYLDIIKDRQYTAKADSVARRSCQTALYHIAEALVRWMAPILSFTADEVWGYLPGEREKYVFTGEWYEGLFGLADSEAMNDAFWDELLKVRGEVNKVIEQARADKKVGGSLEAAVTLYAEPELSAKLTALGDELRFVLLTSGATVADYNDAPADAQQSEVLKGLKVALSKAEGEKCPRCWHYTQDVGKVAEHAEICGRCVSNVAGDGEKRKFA
For data set [4], the target named is T1, Tyrosine--tRNA ligase (Escherichia coli (strain K12)). The experiment in a line: Inhibition of tyrRS in Escherichia coli BL21 (DE3) pLysS S30 extract over expressing SUMO incubated for 5 to 60 mins in presence of 14C-labeled tyrosine by liquid scintillation counting method.
Data set [5] addresses Isoleucine--tRNA ligase (Escherichia coli K-12) (UniProt P00956). Kind of data set: Inhibition of ileRS in Escherichia coli BL21 (DE3) pLysS S30 extract over expressing RimI incubated for 5 to 60 mins in presence of 14C-labeled isoleucine and acetyl-CoA by liquid scintillation counting method.
The target in data set [6] is T1, Tyrosine--tRNA ligase (Escherichia coli (strain K12)). Kind of data set: Inhibition of tyrRS in Escherichia coli BL21 (DE3) pLysS S30 extract over expressing RimI incubated for 5 to 60 mins in presence of 14C-labeled tyrosine by liquid scintillation counting method.
For data set [7], the target named is T2, Tyrosine--tRNA ligase (Escherichia coli (strain K12), UniProt P0AGJ9).
T2 sequence (P0AGJ9 whole entry): T1 sequence (whole entry)
The experiment in a line: Inhibition of purified Escherichia coli BL21 (DE3) tyrRS incubated for 10 mins in presence of 14C-labeled tyrosine by radiolabel transfer assay. Particulars: read-out: Ki(app).

For data set [8], the target named is Isoleucine--tRNA ligase (Escherichia coli K-12) (UniProt P00956). Kind of data set: Inhibition of ileRS in Escherichia coli BL21 (DE3) pLysS S30 extract over expressing RimL incubated for 5 to 60 mins in presence of 14C-labeled isoleucine and acetyl-CoA by liquid scintillation counting method.
Data set [9] deals with Leucine--tRNA ligase (Escherichia coli (strain K12), UniProt P07813). Kind of data set: Inhibition of purified Escherichia coli BL21 (DE3) leuRS incubated for 10 mins in presence of 14C-labeled leucine by radiolabel transfer assay. The conditions noted are these: read-out: Ki(app).
Chain of Leucine--tRNA ligase (P07813 whole entry): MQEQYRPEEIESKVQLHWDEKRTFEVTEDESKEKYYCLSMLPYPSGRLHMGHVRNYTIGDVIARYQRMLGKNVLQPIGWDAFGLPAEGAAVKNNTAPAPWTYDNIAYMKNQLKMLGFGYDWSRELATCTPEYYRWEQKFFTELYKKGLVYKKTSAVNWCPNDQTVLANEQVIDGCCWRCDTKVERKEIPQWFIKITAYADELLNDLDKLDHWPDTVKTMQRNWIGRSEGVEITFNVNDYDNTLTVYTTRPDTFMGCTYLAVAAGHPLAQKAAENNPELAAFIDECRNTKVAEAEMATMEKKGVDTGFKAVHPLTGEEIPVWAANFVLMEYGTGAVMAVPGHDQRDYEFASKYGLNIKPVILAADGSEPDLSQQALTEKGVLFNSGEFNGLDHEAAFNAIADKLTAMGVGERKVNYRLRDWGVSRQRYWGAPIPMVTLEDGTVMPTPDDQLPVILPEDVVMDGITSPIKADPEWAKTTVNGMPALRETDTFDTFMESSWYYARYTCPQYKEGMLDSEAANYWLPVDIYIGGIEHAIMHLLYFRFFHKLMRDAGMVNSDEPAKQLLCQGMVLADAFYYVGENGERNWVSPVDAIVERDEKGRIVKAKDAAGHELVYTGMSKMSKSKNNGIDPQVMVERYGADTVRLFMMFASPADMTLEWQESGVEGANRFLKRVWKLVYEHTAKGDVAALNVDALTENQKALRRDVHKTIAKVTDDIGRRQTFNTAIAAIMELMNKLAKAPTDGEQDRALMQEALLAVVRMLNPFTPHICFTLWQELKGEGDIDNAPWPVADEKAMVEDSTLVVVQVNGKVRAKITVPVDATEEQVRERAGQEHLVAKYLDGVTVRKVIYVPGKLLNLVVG
A short description of data set [10]: Stability of compound in Escherichia coli BL21 (DE3) pLysS S30 extract assessed as compound degradation at 0.25 uM in presence of 14C-labeled isoleucine and acetyl-CoA by liquid scintillation counting method. Format: ADME, subcellular.
The target in data set [11] is Isoleucine--tRNA ligase (Escherichia coli K-12) (UniProt P00956). The experiment in a line: Inhibition of ileRS in Escherichia coli NCIB 8743 S30 extract assessed as aminoacylation at 250 nM incubated for 5 mins in presence of 14C-labeled isoleucine by liquid scintillation counting method relative to control. On the set-up: scale not given: the % may be the effect or the level left. Summed up:
as §1

The target is the same in data set [12]. Kind of data set: Inhibition of ileRS in Escherichia coli BL21 (DE3) pLysS S30 extract over expressing YhhY incubated for 5 mins in presence of 14C-labeled isoleucine and acetyl-CoA by liquid scintillation counting method.
Data set [13] can be described thus: Stability of compound in Escherichia coli NCIB 8743 S30 extract assessed as compound degradation incubated for 48 hr in presence of 14C-labeled isoleucine and acetyl-CoA by liquid scintillation counting method. Format: ADME, subcellular. Summed up:
(§2)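 Inhibitor (5 μM stock) incubated at 37 °C up to 48 h with S30 extract (1:3), or with extract plus acetyl-CoA (10 mM stock) (1:1:3). Aliquots at set times added to aminoacylation mix (30 mM Tris pH 8.0, 1 mM DTT, tRNA, 3 mM ATP, 30 mM KCl, 8 mM MgCl₂, 10 μM ¹⁴C-isoleucine) at 37 °C; quenched after 1 min, ileRS activity by scintillation counting.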

Data set [14] can be described thus: Stability of compound in Escherichia coli NCIB 8743 S30 extract assessed as compound degradation incubated for 1 hr n presence of 14C-labeled isoleucine and acetyl-CoA by liquid scintillation counting method. Format: ADME, subcellular. An outline of the steps: as §2
A short description of data set [15]: Stability of compound in Escherichia coli NCIB 8743 S30 extract assessed as compound degradation at 0.25 uM in presence of 14C-labeled isoleucine and acetyl-CoA by liquid scintillation counting method. Format: ADME, subcellular. Summed up: as §2
Data set [16] addresses Leucine--tRNA ligase (Escherichia coli (strain K12)) (UniProt P07813). The experiment in a line: Inhibition of leuRS in Escherichia coli BL21 (DE3) pLysS S30 extract over expressing YhhY incubated for 60 mins in presence of 14C-labeled leucine by liquid scintillation counting method.
The target in data set [17] is Isoleucine--tRNA ligase (Escherichia coli K-12) (UniProt P00956). The experiment in a line: Inhibition of ileRS in Escherichia coli BL21 (DE3) pLysS S30 extract over expressing YhhY incubated for 60 mins in presence of 14C-labeled isoleucine and acetyl-CoA by liquid scintillation counting method.
Data set [18] has as its target Leucine--tRNA ligase (Escherichia coli (strain K12)) (UniProt P07813). The experiment in a line: Inhibition of leuRS in Escherichia coli BL21 (DE3) pLysS S30 extract over expressing YhhY incubated for 5 mins in presence of 14C-labeled leucine by liquid scintillation counting method.
Data set [19] deals with Isoleucine--tRNA ligase (Escherichia coli K-12, UniProt P00956). Kind of data set: Inhibition of purified Escherichia coli BL21 (DE3) ileRS incubated for 10 mins in presence of 14C-labeled isoleucine by radiolabel transfer assay. The conditions noted are these: read-out: Ki(app).
Chain of Isoleucine--tRNA ligase (P00956 whole entry): as the sequence (P00956 whole entry) above
For data set [20], the target named is T1, Tyrosine--tRNA ligase (Escherichia coli (strain K12)). The experiment in a line: Inhibition of tyrRS in Escherichia coli BL21 (DE3) pLysS S30 extract over expressing RimL incubated for 5 to 60 mins in presence of 14C-labeled tyrosine by liquid scintillation counting method relative to control.

Chain of Leucine--tRNA ligase (Escherichia coli (strain K12)) (P07813 whole entry): as the sequence (P07813 whole entry) above

For the compound `Nc1ccn([C@@H]2O[C@H](COS(=O)(=O)NC(=O)[C@@H](N)Cc3ccc(O)cc3)[C@@H](O)[C@H]2O)c(=O)n1`, the inhibition entry in data set [1] is “inactive”. Besides, the result in data set [2] was inactive. The inhibition result in data set [3], in [4], in data set [5] and in [6] was “Active” throughout. For the same compound, the pKi in data set [7] is 5.83.
Regarding `CC(C)C[C@H](N)C(=O)NS(=O)(=O)OC[C@H]1O[C@@H](n2ccc(=O)[nH]c2=O)[C@H](O)[C@@H]1O`, the inhibition entry in data set [8] is “inactive”. Besides, the negative-log Ki (pKi) in data set [9] is 7.68. For the same compound, the inhibition entry in [3], in data set [4], in data set [5] and in data set [6] was “Active” in each case.
Turning to `CC[C@H](C)[C@H](N)C(=O)NS(=O)(=O)OC[C@H]1O[C@@H](n2cnc3c(N)ncnc32)[C@H](O)[C@@H]1O`, the inhibition entry in [8] and in data set [17] was “inactive” throughout. The Stability result in [10], in data set [13], in data set [14] and in data set [15] was “Stable” throughout. The Activity in [11] lay within 0.05 to 1.8%. Further, the inhibition result in data set [3], in data set [12], in [4], in data set [5], in [6] and in [16] was “Active” each time. In addition, the inhibition result in data set [18] is “Active”.
For `CC[C@H](C)[C@H](N)C(=O)NS(=O)(=O)OC[C@H]1O[C@@H](n2ccc(N)nc2=O)[C@H](O)[C@@H]1O`, the inhibition entry in data set [8], in data set [16] and in [17] was “inactive” in each case. Also, the pKi in data set [19] was 7.76. Also, the Activity in [11] is 5 to 14%. Also, the inhibition entry in data set [3], in data set [12], in data set [4], in data set [5], in [6] and in [18] was “Active” in each case. The Stability result in data set [13] and in data set [14] was “Stable” throughout.
Regarding `CC(C)C[C@H](N)C(=O)NS(=O)(=O)OC[C@H]1O[C@@H](n2ccc(N)nc2=O)[C@H](O)[C@@H]1O`, the inhibition entry in [8] is “inactive”. Besides, the pKi in [9] was 8.01. Besides, the inhibition result in data set [3], in data set [4], in data set [5] and in [6] was “Active” each time.
Consider `CC(C)C[C@H](N)C(=O)NS(=O)(=O)OC[C@H]1O[C@@H](n2cnc3c(N)ncnc32)[C@H](O)[C@@H]1O`, for which the inhibition entry in data set [8] was “inactive”. The inhibition entry in data set [3], in data set [4], in [5] and in data set [6] was “Active” throughout.
Regarding `Cn1c(=O)ccn([C@@H]2O[C@H](COS(=O)(=O)NC(=O)[C@@H](N)Cc3ccc(O)cc3)[C@@H](O)[C@H]2O)c1=O`, in data set [2], the Activity lay in the range of 37 to 62%. In addition, in data set [7], the pKi was 6.83.
For the compound `CC(C)C[C@H](N)C(=O)NS(=O)(=O)OC[C@H]1O[C@@H](n2ccc(=O)n(C)c2=O)[C@H](O)[C@@H]1O`, the pKi in data set [9] is 7.53.
As for `CC[C@H](C)[C@H](N)C(=O)NS(=O)(=O)OC[C@H]1O[C@@H](n2ccc(=O)n(C)c2=O)[C@H](O)[C@@H]1O`, in data set [19], the pKi was 5.98. Also, the Activity in data set [11] lay in the range of 17 to 34%. The Stability result in data set [13] and in data set [14] was “Stable” each time.
With `CC[C@H](C)[C@H](N)C(=O)NS(=O)(=O)OC[C@H]1O[C@@H](n2ccc(=O)[nH]c2=O)[C@H](O)[C@@H]1O`, the inhibition result in [8], in data set [16] and in [17] was “inactive” in each case. Also, the Stability result in data set [10], in data set [13], in [14] and in data set [15] was “Stable” each time. Also, in data set [19], the negative logarithm of the Ki (pKi) was 7.26. Moreover, the Activity in [11] was 5 to 14%. The inhibition result in data set [3], in data set [12], in data set [4], in [5], in data set [6] and in data set [18] was “Active” in each case.
In the case of `Nc1ncnc2c1ncn2[C@@H]1O[C@H](COS(=O)(=O)NC(=O)[C@@H](N)Cc2ccc(O)cc2)[C@@H](O)[C@H]1O`, the inhibition entry in [1], in data set [3], in [4], in data set [5], in data set [20] and in data set [6] was “Active” in each case. The Activity in data set [2] is 0.05 to 1.8%.
`N[C@@H](Cc1ccc(O)cc1)C(=O)NS(=O)(=O)OC[C@H]1O[C@@H](n2ccc(=O)[nH]c2=O)[C@H](O)[C@@H]1O`: the inhibition result in [1], in data set [3], in [4], in data set [5], in data set [20] and in data set [6] was “Active” throughout. For the same compound, the Activity in data set [2] fell in the range of 37 to 62%. In addition, the negative-log Ki (pKi) in data set [7] was 7.36.
